High-throughput results deposited in PubChem BioAssay by The Scripps Research Institute Molecular Screening Center.
PRMT1 FP inh – PRMT1 (human) inhibition, primary screen | Q99873 | recombinant PRMT1, activity-based probe fluorescence polarization | AID 652257 | inhibition, % at 2.79 µM | 370,000 compounds, 1.3% hits;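 active = inhibition above about 21% made by adding two undisclosed values, limit read from the data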
Target sequence (Q99873 whole entry, looked up): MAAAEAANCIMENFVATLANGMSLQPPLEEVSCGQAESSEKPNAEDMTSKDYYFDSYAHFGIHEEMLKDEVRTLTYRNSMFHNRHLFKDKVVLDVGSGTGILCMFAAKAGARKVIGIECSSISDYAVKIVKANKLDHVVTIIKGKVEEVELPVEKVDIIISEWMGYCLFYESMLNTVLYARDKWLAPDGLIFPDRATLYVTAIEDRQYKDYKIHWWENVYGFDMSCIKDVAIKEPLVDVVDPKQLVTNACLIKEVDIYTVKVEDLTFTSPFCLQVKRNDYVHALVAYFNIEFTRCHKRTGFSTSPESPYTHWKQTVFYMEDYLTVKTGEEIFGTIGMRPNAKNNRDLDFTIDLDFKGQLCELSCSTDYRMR
E coli Lon inh – E. coli protease La inhibition. AID 602123. purified E. coli Lon protease, fluorescence polarization. P0A9M0. 360,000 compounds, 0.42% hits. inhibition, % at 7.94 µM; in the data active = inhibition above about 13%, passing the limit was not always enough;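 also: 0% = enzyme with probe and DMSO and 100% = no enzyme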
PAD4 FP inh – blocks human protein arginine deiminase 4; Q9UM07; recombinant PAD4, RCA probe fluorescence polarization; inhibition, % at 6.36 µM; 330,000 compounds, 0.41% hits; AID 485272;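 active = percent inhibition above a cutoff equal to the mean of all tested compounds plus 3 SD, cut at about 15% in these data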;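 also: 0% = PAD4 with RCA probe and DMSO and 100% = probe without PAD4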
GSTO1 counter – blocks human GSTO1 in RBBP9 counter-screen | inhibition, % at 5.96 µM | 300,000 compounds, 1.1% hits | recombinant GSTO1, activity-based probe fluorescence polarization | P78417;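 active = inhibition above the campaign mean inhibition plus 3 SD, cut at about 35% in these data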;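 also: 0% = GSTO1-1 with DMSO and 100% = wells lacking GSTO1-1 enzyme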
Target sequence (P78417 whole entry, looked up): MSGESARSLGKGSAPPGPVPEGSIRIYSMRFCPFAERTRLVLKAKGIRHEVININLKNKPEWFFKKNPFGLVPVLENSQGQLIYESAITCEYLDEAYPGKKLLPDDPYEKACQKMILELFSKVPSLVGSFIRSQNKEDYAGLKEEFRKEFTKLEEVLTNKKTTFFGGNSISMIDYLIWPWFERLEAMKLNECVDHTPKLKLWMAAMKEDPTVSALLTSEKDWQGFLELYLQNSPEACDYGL
TDP2 inh – blocks human TDP2 phosphodiesterase activity; O95551; 370,000 compounds, 0.34% hits; AID 720702; recombinant TDP2, T5PNP hydrolysis, p-nitrophenol absorbance 415 nm; inhibition, % at 12.8 µM;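 active = inhibition above the mean of all tested compounds plus 3 SD, set per campaign, cut at about 25% in these data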;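 also: 0% = DMSO with enzyme and 100% = buffer with substrate but no TDP2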
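Evaluation: % inhibition relative to enzyme-containing and enzyme-free wells. Material: recombinant human TDP2. Benchmarks: enzyme-free and DMSO wells. Timing: enzyme reaction with compound for 2 h at 37 °C. Compound dosing: 12.8 µM only. Measured by: p-Nitrophenol epi absorbance. Reagent: T5PNP substrate at 5 mM, a TopII-DNA adduct mimic. Replication: single well per compound.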
PRMT1 inh conf – confirmation of human PRMT1 inhibitors; shares compounds with PRMT1 FP inh; inhibition, % at 2.79 µM; 3,300 compounds, 42% hits; recombinant His-PRMT1, activity-based probe fluorescence polarization;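 active = mean inhibition across replicates above the hit cutoff derived for the earlier primary screen, cut at about 22% in these data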
* hit, by the source's call; . = no result given. An excerpt weighted towards active compounds, which were near 2.5% of everything screened.

SMILES	PRMT1 FP inh	E coli Lon inh	PAD4 FP inh	GSTO1 counter	TDP2 inh	PRMT1 inh conf
CN1CCc2c(sc3c2C(=O)NC(c2ccco2)N3)C1 (centres undefined)	26.8*	-2.6	2.0	9.5	0.4	-0.1
CCN(CC)c1ccc(/C=N/N2C(=O)c3ccccc3C2=O)c(O)c1	0.1	-5.5	-2.0	1.9	6.7	.
COc1ccc(N2C(=O)CC(NCc3cccs3)C2=O)cc1 (centres undefined)	50.6*	-9.9	0.1	-2.9	-12.8	0.1
O=C(CN1CCc2onc(-c3cccc(-n4cc(CO)nn4)c3)c2C1=O)N1CCOCC1	-0.9	.	.	.	-1.0	.
CCc1oc(C(=O)O)cc1CN(CC)CC	1.0	-0.2	-6.4	5.0	6.5	.
O=C(O)Cn1c2ccccc2c2n[nH]c(=S)nc21	41.6*	0.7	4.4	-7.2	-0.1	84.7*
Cn1ncc2c1NC(c1ccc(F)cc1)SCC2=O (centres undefined)	34.4*	7.7	.	.	4.7	55.4*
COCCNC(=S)c1ccc(Br)cc1	35.9*	8.2	1.7	7.0	-1.9	8.1
CCc1ccc(CCNC(=O)OC2CC3CC2[C@H]2CCCCN2C3)cc1 (some centres undefined)	-6.5	.	.	.	3.7	.
CCN(C(=O)CN1CCCCC1)c1c(N)n(Cc2ccccc2)c(=O)[nH]c1=O	-3.6	-19.6	-4.5	.	3.9	.
O=C(CCNc1ccc(F)cc1)c1cc2ccccc2o1	49.0*	8.2	-9.3	-4.0	-10.9	41.7*
Cc1ccc(NC(=O)CCN2C(=O)NC(C)(C)C2=O)cc1F	-1.0	-5.0	.	.	-3.8	.
O=C1CCC[C@H]2C[C@H](NCc3ccccc3Cl)CC[C@]23CCCN13	-3.0	.	.	.	-4.1	.
O=C(CN1CCCc2ccccc21)NCc1ccc(Cl)cc1	9.5	.	.	.	-3.4	.
O=C1CC(SC(=S)C2CCCC2=O)C(=O)N1 (centres undefined)	64.2*	23.6	.	.	14.8	82.0*
O=C(Nc1ccccc1)c1nnsc1S(=O)c1ccc(Cl)cc1 (centres undefined)	81.3*	-8.9	4.6	-8.1	0.9	87.8*
CCOC(=O)Cn1cc(CN2CCS(=O)(=O)N(Cc3ccccc3)C(C(=O)OC)C2)nn1 (centres undefined)	-1.2	.	.	.	-1.5	.
COc1ccc(CCN2C(=O)CSC2c2ccc(F)cc2)cc1 (centres undefined)	6.5	7.8	0.8	0.5	-7.7	.
CCC(C)c1ccc(S(=O)(=O)N2CCN(C(=O)c3ccc(Cl)c(S(=O)(=O)N4CCOCC4)c3)CC2)cc1 (centres undefined)	-0.4	8.7	.	.	1.4	.
N#Cc1cccc(-n2cc(COC(=O)NCCc3ccccc3)nn2)c1	-11.3	.	.	.	5.5	.
Cc1nnc(N2C(=O)C(O)=C(C(=O)c3ccco3)C2c2ccc(F)cc2)s1 (centres undefined)	40.0*	9.2	1.0	-1.9	-3.9	1.7
Cc1ccccc1C(=O)NC(=S)Nc1ccccc1N1CCCC1	15.0	-8.7	-1.3	13.3	-11.7	.
CCOc1cccc(N2C(=O)CC(NCc3ccc(S(N)(=O)=O)cc3)C2=O)c1 (centres undefined)	45.9*	-5.6	0.7	-5.4	-18.1	-0.6
CCOC(=O)c1c(-c2ccc(C)o2)csc1NC(=S)NC(=O)c1ccccc1Br	54.5*	-1.5	-3.9	-0.3	1.5	0.7
Cc1ccc(/C=C/C(=O)N2CCN(S(=O)(=O)c3ccc(C)c(C)c3)CC2)o1	37.3*	-13.3	0.0	-0.5	6.2	52.0*
SMILES	PRMT1 FP inh	E coli Lon inh	PAD4 FP inh	GSTO1 counter	TDP2 inh	PRMT1 inh conf
COC(=O)[C@]12C[C@H](CC(=O)N3CCCCC3)C(=O)N(CCc3ccc(OC)c(OC)c3)C1=C[C@H](COCc1ccccc1)O[C@@H]2C	-0.5	.	.	.	-8.2	.
CSc1ccc(/C=N/NC(=O)CNc2ccc3ccccc3c2)cc1	28.8*	-5.1	-2.2	-4.8	-6.9	11.3
Cc1ccccc1Nc1n[nH]c(=S)s1	36.3*	-15.8	.	.	7.1	5.7
CC/C(=C/c1sc2ccccc2[n+]1CC)SC	66.4*	-0.6	-2.4	-0.2	9.6	7.4
COC(=O)CCC(=O)OC1(C)C(=O)C=C2C=C(C3CC3)N(c3ccc(CO)cc3)C=C2C1=O (centres undefined)	.	.	-4.5	20.6	.	.
Cc1ccc(N2C(=O)C3C4C=CC(CNC(=S)N5CCN(c6ccccc6)CC5)(O4)C3C2=O)cc1 (centres undefined)	43.5*	-13.2	1.0	1.6	-7.2	43.6*
Cc1c(C(=O)N2CCCCC2)oc2ccc(Br)cc12	2.9	-7.4	-4.0	-13.7	-12.3	.
Cc1ccc(/C=C/C(=O)NCc2ccc(S(N)(=O)=O)cc2)o1	41.9*	-0.2	.	.	-1.5	80.7*
CCCCOc1ccccc1C(=O)N(Cc1ccco1)C1CCS(=O)(=O)C1 (centres undefined)	2.7	-3.7	-3.6	5.7	8.8	.
COc1ccccc1OCC(=O)N/N=C/C=C/c1ccc([N+](=O)[O-])o1	24.8*	-5.5	-4.6	17.6	-17.2	9.3
CCCc1cc(=O)[nH]c(SCC(=O)Nc2ccc(N3CCCCC3)cc2)n1	49.3*	-2.7	1.7	.	-4.3	-0.6
Cc1ccc(C)c(NC(=S)c2nc3ccccc3s2)c1	28.9*	0.9	3.1	-6.0	-10.0	8.8
CC1(C)CC(=O)C2=C(C1)Nc1[nH]c(=S)[nH]c(=O)c1C2c1ccccc1 (centres undefined)	65.8*	11.0	2.0	12.6	-17.3	5.9
O=C(OC12CCCN(C1)/C(=C/c1ccc(Cl)cc1)C2)c1ccno1 (centres undefined)	-0.8	.	.	.	2.7	.
O=C(CCc1ccccc1)N[C@H]1[C@H](OC(=O)c2cnccn2)CCC[C@]12C(=O)N(Cc1ccccc1)c1ccccc12	0.5	.	.	.	-5.7	.
CC(=O)c1ccc(NC(=O)C(C)OC(=O)/C=C/c2ccco2)cc1 (centres undefined)	30.8*	-13.5	-0.1	.	-16.6	0.7
N#Cc1ccc(-c2nc3ccc(Cl)cn3c2Cc2ccsc2)cc1	3.3	13.2	.	.	-0.5	.
COc1ccc(CNc2nc3ccccc3n2C)c(OC)c1	2.5	3.2	-3.2	-4.5	9.0	.
CCN(CC)S(=O)(=O)c1ccc(C(=O)NCc2n[nH]c(=S)n2-c2ccc(Cl)c(Cl)c2)cc1	28.1*	-8.4	-9.8	4.7	10.5	2.2
COc1ccc(S(=O)(=O)c2ccc(O)cc2)cc1	-4.8	5.1	1.5	4.2	-12.2	.
CCOc1ccc(Oc2c(Cl)cnn(Cc3cccc4ccccc34)c2=O)cc1	2.1	.	.	.	-1.6	.
N#CCc1c(C#N)c(N)nc(N2CCN(c3ccc(F)cc3)CC2)c1C#N	7.2	-33.5	-11.7	-2.2	8.8	.
COC(=O)C1CN(CCc2ccccc2)CCS(=O)(=O)N1Cc1ccc(C(F)(F)F)cc1 (centres undefined)	3.6	.	.	.	-2.1	.
